Data: ChEMBL document CHEMBL3286372, “Design, synthesis and structure-activity relationship of novel semi-synthetic flavonoids as antiproliferative agents” (2014)

Assays:
[1] = Growth inhibition of human OVCAR4 cells after 48 hrs by coulter counting analysis; type: functional; details: OVCAR-4, 48 h
Method in brief: (§1)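 Five-dose NCI-60 follow-up, 0.01–100 µM, made from DMSO stock in buffered saline (final DMSO <1%), in duplicate wells. Cells in RPMI 1640 with 10% FBS at 6×10^4 cells/ml, 37 °C, 5% CO2, 48 h. Cells diluted tenfold in saline, Coulter-counted and corrected for dilution. GI50, TGI and LC50 taken from log concentration–percent growth curves.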

[2] = Growth inhibition of human OVCAR5 cells after 48 hrs by coulter counting analysis; type: functional; details: OVCAR-5, 48 h; method in brief: as §1
[3] = Growth inhibition of human NCI-ADR-RES cells after 48 hrs by coulter counting analysis; type: functional; method in brief: as §1
[4] = test system: SK-OV-3; experiment: Growth inhibition of human SKOV3 cells after 48 hrs by coulter counting analysis; type: functional; details: SK-OV-3, 48 h; method in brief: as §1
[5] = test system: 786-0; experiment: Growth inhibition of human 786-0 cells after 48 hrs by coulter counting analysis; type: functional; details: 786-0, 48 h
Method in brief: (§2)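 NCI five-dose screen at 0.01-100 µM, diluted from DMSO stocks in buffered saline (final DMSO <1%). Cells at 6×10^4 cells/ml in RPMI 1640 with 10% FBS, in duplicate wells, at 37 °C under 5% CO2 for 48 h. Cells diluted tenfold in saline and Coulter-counted. GI50, TGI and LC50 taken from log concentration-growth inhibition curves.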

[6] = test system: ACHN; experiment: Growth inhibition of human ACHN cells after 48 hrs by coulter counting analysis; type: functional; method in brief: as §2
[7] = Growth inhibition of human UO31 cells after 48 hrs by coulter counting analysis; type: functional; details: UO-31, 48 h
Method in brief: (§3)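 NCI five-dose screen, 0.01-100 µM, from DMSO stocks diluted in buffer saline (final DMSO <1%). Cells grown in RPMI 1640 + 10% FBS, seeded at 6×10^4 cells/ml, in duplicate wells. Exposure 48 h at 37 °C, 5% CO2. Cells diluted 10-fold in saline and counted by Coulter counter. GI50 derived from log concentration–percent growth inhibition curves. Controls carried matching PBS/saline/DMSO.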

[8] = test system: MCF7; experiment: Growth inhibition of human MCF7 cells after 48 hrs by coulter counting analysis; type: functional; details: MCF7, 48 h; method in brief: as §2
[9] = test system: T47D; experiment: Growth inhibition of human T47D cells after 48 hrs by coulter counting analysis; type: functional; method in brief: as §1
[10] = test system: MDA-MB-468; experiment: Growth inhibition of human MDA-MB-468 cells after 48 hrs by coulter counting analysis; type: functional; details: MDA-MB-468, 48 h; method in brief: as §1
[11] = Growth inhibition of human NCI60 cells after 48 hrs by coulter counting analysis; type: functional; details: NCI60, 48 h
Method in brief: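 Five-dose screen (0.01-100 µM, DMSO-solubilized, under 1% DMSO final), cells in RPMI 1640 + 10% FBS at 6×10^4 cells/ml, duplicate wells, 37 °C, 5% CO2, 48 h. Cells then diluted tenfold in saline and counted by Coulter counter with dilution correction. Controls held buffer/saline/DMSO at matching dilutions. GI50 derived from log concentration-percent growth inhibition curves.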

[12] = target: Cyclin-dependent kinase 4/cyclin D1 (Homo sapiens) (UniProt P11802+P24385); experiment: Inhibition of CDK4/Cyclin D1 (unknown origin) at 20 uM after 30 mins by scintillation counting analysis relative to control; type: protein-complex assay
Method in brief: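 Recombinant kinases, cloned, expressed and purified in-house. Radiometric ³³P-ATP assay with kinase at ~10-50 nM final and 1-5 µg peptide or protein substrate. Compound at 20 µM final, in duplicate. Reaction started by adding ATP, run 30 min at ambient temperature, then spotted on P81 phosphocellulose. Plates washed in 1% phosphoric acid and counted by scintillation. No-substrate blank subtracted. Result is mean % activity change versus DMSO control.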

[13] = Growth inhibition of human MOLT4 cells after 48 hrs by coulter counting analysis; type: functional; details: MOLT-4, 48 h; method in brief: as §1
[14] = test system: RPMI-8226; experiment: Growth inhibition of human RPMI8226 cells after 48 hrs by coulter counting analysis; type: functional; details: RPMI-8226, 48 h; method in brief: as §1
[15] = Growth inhibition of human EKVX cells after 48 hrs by coulter counting analysis; type: functional; method in brief: as §2
[16] = Growth inhibition of human HOP92 cells after 48 hrs by coulter counting analysis; type: functional; details: HOP-92, 48 h; method in brief: as §2
[17] = test system: NCI-H226; experiment: Growth inhibition of human NCI-H226 cells after 48 hrs by coulter counting analysis; type: functional; details: NCI-H226, 48 h; method in brief: as §1
[18] = test system: NCI-H322M; experiment: Growth inhibition of human NCI-H322M cells after 48 hrs by coulter counting analysis; type: functional; method in brief: as §1
[19] = test system: COLO 205; experiment: Growth inhibition of human COLO205 cells after 48 hrs by coulter counting analysis; type: functional; details: COLO 205, 48 h; method in brief: as §2
[20] = Growth inhibition of human HCT15 cells after 48 hrs by coulter counting analysis; type: functional; details: HCT-15, 48 h; method in brief: as §2
[21] = test system: HT-29; experiment: Growth inhibition of human HT-29 cells after 48 hrs by coulter counting analysis; type: functional; details: HT-29, 48 h; method in brief: as §2
[22] = test system: KM12; experiment: Growth inhibition of human KM12 cells after 48 hrs by coulter counting analysis; type: functional; details: KM12, 48 h; method in brief: as §2
[23] = test system: SF-268; experiment: Growth inhibition of human SF268 cells after 48 hrs by coulter counting analysis; type: functional; details: SF-268, 48 h; method in brief: as §1
[24] = Growth inhibition of human SF295 cells after 48 hrs by coulter counting analysis; type: functional; details: SF-295, 48 h; method in brief: as §1
[25] = Growth inhibition of human SF539 cells after 48 hrs by coulter counting analysis; type: functional; details: SF-539, 48 h; method in brief: as §1
[26] = test system: SNB-75; experiment: Growth inhibition of human SNB75 cells after 48 hrs by coulter counting analysis; type: functional; details: SNB-75, 48 h; method in brief: as §1
[27] = test system: U-251; experiment: Growth inhibition of human U251 cells after 48 hrs by coulter counting analysis; type: functional; details: U-251, 48 h; method in brief: as §3
[28] = Growth inhibition of human LOXIMVI cells after 48 hrs by coulter counting analysis; type: functional; details: LOX IMVI; method in brief: as §2
[29] = test system: M14; experiment: Growth inhibition of human M14 cells after 48 hrs by coulter counting analysis; type: functional; details: M14, 48 h; method in brief: as §2
[30] = test system: MDA-MB-435; experiment: Growth inhibition of human MDA-MB-435 cells after 48 hrs by coulter counting analysis; type: functional; details: MDA-MB-435, 48 h; method in brief: as §2
[31] = test system: SK-MEL-2; experiment: Growth inhibition of human SK-MEL-2 cells after 48 hrs by coulter counting analysis; type: functional; details: SK-MEL-2, 48 h; method in brief: as §1
[32] = test system: SK-MEL-28; experiment: Growth inhibition of human SK-MEL-28 cells after 48 hrs by coulter counting analysis; type: functional; details: SK-MEL-28, 48 h; method in brief: as §1
[33] = Growth inhibition of human UACC62 cells after 48 hrs by coulter counting analysis; type: functional; details: UACC-62, 48 h; method in brief: as §3
[34] = test system: IGROV-1; experiment: Growth inhibition of human IGROV1 cells after 48 hrs by coulter counting analysis; type: functional; details: IGROV-1, 48 h; method in brief: as §2
[35] = Growth inhibition of human OVCAR3 cells after 48 hrs by coulter counting analysis; type: functional; details: OVCAR-3, 48 h; method in brief: as §1
[36] = test system: Malme-3M; experiment: Growth inhibition of human MALME-3M cells after 48 hrs by coulter counting analysis; type: functional; method in brief: as §2

Row | SMILES | GI50 [1] [µM] | GI50 [2] [µM] | GI50 [3] [µM] | GI50 [4] [µM] | GI50 [5] [µM] | GI50 [6] [µM] | GI50 [7] [µM] | GI50 [8] [µM] | GI50 [9] [µM] | GI50 [10] [µM] | LC50 [11] [µM] | TGI [11] [µM] | inhibition [12] [%] | GI50 [13] [µM] | GI50 [14] [µM] | GI50 [15] [µM] | GI50 [16] [µM] | GI50 [17] [µM] | GI50 [18] [µM] | GI50 [19] [µM] | other results
1 | COc1c(C(=O)/C=C/c2ccccc2)c(O)cc2occc12 | 5.4 | 5.67 | 2.42 | 14.1 | 16.2 | 4.51 | 3.14 | 3.52 | 11.1 | 6.77 | 55 | 18.6 | 13 | 3.36 | 3.15 | 12.5 | 1.64 | 6.03 | 13.6 | 15.7 | GI50 [20]: 5.25 µM; GI50 [21]: 6.34 µM; GI50 [22]: 3.71 µM; GI50 [23]: 4.05 µM; GI50 [24]: 7.83 µM; GI50 [25]: 3.22 µM; GI50 [26]: 2.42 µM; GI50 [27]: 4.39 µM; GI50 [28]: 1.69 µM; GI50 [29]: 8.89 µM; GI50 [30]: 3.21 µM; GI50 [31]: 12.4 µM; GI50 [32]: 7.03 µM; GI50 [33]: 4.15 µM; GI50 [34]: 3.51 µM; GI50 [35]: 3.76 µM
2 | C=CCc1c(O)c(C(=O)/C=C/c2ccccc2)c(OC)c2ccoc12 | 2.89 | 3.22 | 1.88 | 8.08 | 4.12 | 3.79 | 2.89 | 2.73 | 4.11 | 3.07 | 41.7 | 11.2 | 0 | 2.17 | 1.88 | 6.13 | 1.33 | 1.48 | 3.19 | 5.96 | GI50 [20]: 2.91 µM; GI50 [21]: 3.01 µM; GI50 [22]: 4.06 µM; GI50 [23]: 2.8 µM; GI50 [24]: 2.44 µM; GI50 [25]: 1.71 µM; GI50 [26]: 1.39 µM; GI50 [27]: 2.36 µM; GI50 [28]: 1.56 µM; GI50 [36]: 5.8 µM; GI50 [29]: 5.36 µM; GI50 [30]: 2.78 µM; GI50 [31]: 3.04 µM; GI50 [32]: 2.49 µM; GI50 [33]: 2.74 µM; GI50 [34]: 3.35 µM; GI50 [35]: 2.46 µM
3 | C=CCc1c2c(c(OC)c3ccoc13)C(=O)/C(=C/c1ccccc1OC)O2 | 3.34 | 3.57 | 2.82 | 5.45 | 6.29 | 4.32 | 4.98 | 2.92 | 4.34 | 2.46 | 100 | 58.9 | 9 | 3.52 | 3.51 | 4.41 | 2.07 | 3.22 | 5.93 | 7.64 | GI50 [20]: 3.6 µM; GI50 [21]: 3.98 µM; GI50 [22]: 3.49 µM; GI50 [23]: 3.73 µM; GI50 [24]: 3.67 µM; GI50 [25]: 5.45 µM; GI50 [26]: 1.44 µM; GI50 [27]: 3.53 µM; GI50 [28]: 3.13 µM; GI50 [36]: 19.8 µM; GI50 [29]: 8.19 µM; GI50 [30]: 3.12 µM; GI50 [31]: 6.06 µM; GI50 [32]: 5.21 µM; GI50 [33]: 4.14 µM; GI50 [34]: 5.27 µM; GI50 [35]: 3.28 µM
4 | C=CCc1c(O)c(C(=O)/C=C/c2ccc(Cl)cc2)c(OC)c2ccoc12 | 2.77 | 2.8 | 2.23 | 5.96 | 4.83 | 2.31 | 2.88 | 2.51 | 3.29 | 2.27 | 37.1 | 11 | 0 | 2.61 | 3.04 | 7.23 | 1.69 | 1.52 | 4.88 | 4.44 | GI50 [20]: 3.4 µM; GI50 [21]: 1.89 µM; GI50 [22]: 3.72 µM; GI50 [23]: 3.25 µM; GI50 [24]: 2.77 µM; GI50 [25]: 1.79 µM; GI50 [26]: 2.01 µM; GI50 [27]: 2.3 µM; GI50 [28]: 1.63 µM; GI50 [36]: 2.74 µM; GI50 [29]: 5.08 µM; GI50 [30]: 2.06 µM; GI50 [31]: 3.97 µM; GI50 [32]: 2.32 µM; GI50 [33]: 2.88 µM; GI50 [34]: 3.46 µM; GI50 [35]: 1.97 µM
